OXTR potentiate – potentiators of human oxytocin receptor. activation, % at 3 µM. hit rate 0.061% among 320,000. CHO-OTR cells, Fluo-8 calcium fluorescence, potentiator mode; 0% = oxytocin EC15, 100% = EC100. P30559;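 active = activation above that plate's cutoff, the mean activation of tested compounds plus 3 SD, cut at about 6.6% in these data, passing the limit was not always enough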;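 also: 100% uses oxytocin at 75 nM as the full agonist control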
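Material: human OTR in CHO cells. Compound: 3.0 µM, one dose. Timing: compound 6 min at room temperature before oxytocin, 100 s read. Evaluation: % activation of max/min ratio relative to oxytocin controls. Replication: single well per compound, singlicate. Signal: Fluo-8 calcium dye fluorescence.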
OXTR ag – activates the human oxytocin receptor. CHO-OTR cells, Fluo-8 calcium fluorescence; normalized: DMSO 0%, oxytocin 100%. activation, % at 3 µM. hit rate 0.32% among 320,000. AID 2435;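 active = activation above the mean of all tested compounds plus 3 SD, cutoff set per screening run, cut at about 20% in these data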;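 also: peak over basal fluorescence ratio from a 100 s FLIPR kinetic read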
TAAR1 agonist – human TAAR1 agonism. CHO RD-HGA16 TAAR1, Fluo-8 calcium fluorescence; vehicle wells 0%, saturating PEA agonist 100%. activation, % at 3 µM. hit rate 0.99% among 360,000. AID 624467;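 active = activation above the mean activation of all test compounds in the run plus 3 SD, cut at about 38% in these data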
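System: CHO-derived RD-HGA16 cells with stable Gα16 and human TAAR1. Times: 17-24 h plating, Fluo-8 75 min 37 °C, 30 min RT. Measured by: calcium-sensitive Fluo-8 signal, excitation 470-495, emission 515-575 nm. Read-out basis: % activation relative to PEA EC100 response. Control set: DMSO and PEA EC100. Repeats: no replicates (n 1).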
V1R ag counter – counter-screen for oxytocin receptor agonists: human V1a receptor agonists. P37288. CHO-V1R cells, Fluo-8 calcium fluorescence, agonist mode; 0% DMSO, 100% 3 nM vasopressin. activation, % at 3 µM. hit rate 0.25% among 320,000. AID 2797;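 active = activation above the mean activation of all tested compounds plus 3 SD, per screening run, cut at about 20% in these data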;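 also: signal is peak over basal fluorescence ratio across a 100 second FLIPR read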
Target sequence (P37288 whole entry, looked up): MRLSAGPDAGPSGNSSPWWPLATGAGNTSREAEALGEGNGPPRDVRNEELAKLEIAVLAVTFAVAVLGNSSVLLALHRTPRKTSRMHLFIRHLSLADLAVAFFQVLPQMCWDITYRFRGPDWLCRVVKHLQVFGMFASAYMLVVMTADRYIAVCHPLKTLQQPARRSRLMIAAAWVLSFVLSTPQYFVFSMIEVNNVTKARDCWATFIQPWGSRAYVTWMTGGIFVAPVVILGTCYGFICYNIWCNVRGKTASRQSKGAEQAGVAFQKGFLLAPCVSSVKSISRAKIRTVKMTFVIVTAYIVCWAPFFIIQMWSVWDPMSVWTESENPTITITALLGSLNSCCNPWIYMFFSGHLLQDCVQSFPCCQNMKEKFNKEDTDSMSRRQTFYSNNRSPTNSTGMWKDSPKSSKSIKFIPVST
TAAR1 antag – antagonists of human TAAR1. Q96RJ0. hit rate 1.5% among 360,000. AID 624466. CHO RD-HGA16 TAAR1, Fluo-8 calcium fluorescence, antagonist. inhibition, % at 3 µM;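 active = inhibition above a per-plate cutoff, the mean inhibition of test compounds on that plate plus 3 SD, cut at about 49% in these data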;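 also: 0% = DMSO plus EC80 beta-PEA response and 100% = DMSO alone without agonist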
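test system = CHO RD-HGA16 cells bearing hTAAR1 | replication = singlicate | controls = DMSO-only wells and EC80 β-PEA-stimulated wells | reagent = EC80 β-phenethylamine stimulus | read-out basis = percent inhibition of PEA-evoked calcium signal, max/basal emission ratio | schedule = seeding 17-24 h prior, 75-min 37 °C, 30-min RT dye loading | signal = kinetic Fluo-8 calcium fluorescence measurement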
* hit, by the source's call; / = not tested or not shown. Only some compounds are listed: those with a hit (about 2.3% of all), similar ones and a draw of the others.

SMILES	OXTR potentiate	OXTR ag	TAAR1 agonist	V1R ag counter	TAAR1 antag
Cc1ccc(-n2c(N)c(C#N)c(-c3ccc(Cl)cc3)c(C#N)c2=O)cc1	-25	29*	10	24*	-4
Cn1c(=O)[nH]c(=O)c2c1nc(NCc1ccccc1)n2Cc1ccc(F)cc1	/	/	4	/	3
CN1C(=O)CSc2ccc(NC(=O)N3CCN(c4ccccn4)CC3)cc21	-7	0	6	0	7
CC(=O)c1c(C)[nH]c(C(=O)OCCCCN2C(=O)c3ccccc3C2=O)c1C	-24	19	21	12	72*
COc1ccc(N=Nc2ccc(O)c3ncccc23)cc1	-15	1	10	0	46
NS(=O)(=O)c1ccc(Nc2nc(-c3cccc([N+](=O)[O-])c3)cs2)cc1	-7	-1	7	-1	55*
C=CC[C@H](CC(=O)N(CCO)Cc1ccccc1)C(=O)N[C@@H](COC(=O)[C@@H](CC=C)Cc1ccc(F)cc1)Cc1c[nH]c2ccccc12	-10	2	4	4	60*
CCC(CC)c1nnc(NC(=O)c2c(C)nn(Cc3ccccc3Cl)c2C)s1	-19	8	41*	9	15
O=C(N/N=C/c1ccc(F)cc1)c1cccc(NC(=O)c2ccccc2Cl)c1	-14	7	22	12	54*
CCOC(=O)CNS(=O)(=O)c1cc(-c2nnc(Nc3ccc4c(c3)OCO4)c3ccccc23)ccc1C	1	-2	9	-1	59*
CC(C)(C)c1ccc(NC(=O)Nc2ccc(F)cc2)cc1	-14	9	12	11	94*
CC(C)[C@H](NS(=O)(=O)c1ccc2c(c1)OCCO2)C(=O)OCC(=O)Nc1ccccc1Cl	-6	0	8	3	17
CC(C)(C)c1ccc(OCCC(=O)OCC(=O)N2c3ccccc3NC(=O)C2(C)C)cc1	-12	0	9	3	93*
Cc1cc(/C=N/NC(=O)c2cc3ccccc3o2)c(C)n1C	-10	-1	11	-1	54*
Cc1ccc2nc(N(CCCN(C)C)C(=O)c3ccc(S(=O)(=O)N4CCCCCC4)cc3)sc2c1	-13	14	50*	17	15
CC(=NO)C1CCC2C3CCC4=CC(=NO)CCC4(C)C3C(O)CC12C (centres undefined)	/	/	21	/	67*
O=C(NCCc1ccccc1)C1(c2ccccc2)CCCC1	1	-2	23	-2	-5
O=C(C1CCN(S(=O)(=O)c2ccccc2[N+](=O)[O-])CC1)N1CCOCC1	-3	1	4	0	10
O=C(/C=C/c1ccc([N+](=O)[O-])cc1)NCc1cccnc1	-13	1	5	0	0
COc1cccc(N=Nc2ccc3cccnc3c2O)c1	-8	5	37	2	74*
Cc1nn(-c2ccccc2)c2c1C(c1ccc([N+](=O)[O-])cc1)N1C(=N2)C(=O)Nc2ccccc21 (centres undefined)	-4	-3	5	0	51*
O=C(O)C1C2CCC(C2)C1C(=O)Nc1cc(F)ccc1F (centres undefined)	-13	3	9	0	1
Cc1ccc2nc(SCC(=O)c3ccc(O)cc3O)[nH]c2c1	-2	2	41*	-1	-30
Cc1c(CC(=O)NCC(=O)O)c(=O)oc2cc3oc4c(c3cc12)CCCC4	/	/	-1	/	7
CN(c1ccccc1)S(=O)(=O)c1ccc(Cl)c(C(=O)NC2=NCCS2)c1	-6	-1	6	-2	-12
SMILES	OXTR potentiate	OXTR ag	TAAR1 agonist	V1R ag counter	TAAR1 antag
CCCNC(=O)c1ccc(N2CCC3(CC2)CC(c2ccccc2)=NO3)c(NC(=O)c2cccc(OC)c2)c1	-16	-1	9	1	38
Cc1cc(C)nc(NS(=O)(=O)c2ccc(NC(=O)c3cc(-c4ccccc4)nc4ccccc34)cc2)n1	-2	0	5	1	6
CCN(CC)c1ccc(S(=O)(=O)N2CCOCC2)cc1NC(=O)COC(=O)/C=C/c1ccc(C)o1	-4	-2	8	0	65*
COc1ccc(S(=O)(=O)N2CCOC23CCN(S(=O)(=O)c2ccc(C)cc2)CC3)cc1	-13	1	1	3	-22
CCOc1ccccc1N1CCN(C/C=C/c2ccc(N(C)C)cc2)CC1	2	-1	37*	0	-9
CCC(CC)c1nnc(NC(=O)Cc2ccccc2[N+](=O)[O-])s1	-10	15	49*	15	-9
O=C(/C=C/c1ccccc1)c1cc(Br)ccc(=O)c1O	-17	13	41*	2	54*
Cc1c(C)c2c(OCC(=O)N[C@@H](CC(C)C)C(=O)O)cc3c(c2oc1=O)CCC(C)(C)O3	/	/	-1	/	-6
CCC(C)C(=O)OCC1(c2ccc(C)cc2OC(=O)C(C)C)CO1 (centres undefined)	-2	1	1	0	-7
O=C1N[C@@H](Cc2c[nH]c3ccccc23)COC(=O)[C@@H](Cc2ccc(F)cc2)C/C=C\C[C@H]1CC(=O)N(CCO)Cc1ccccc1	-9	0	10	2	55*
N#C/C(=C\c1ccc(N2CCOCC2)o1)c1ccccc1	1	2	21	1	23
CC(C)c1ccc(OCc2ccc(C(=O)N3CCN(c4ccccn4)CC3)cc2)cc1	-9	0	8	1	57*
COc1ccc(CC(=O)Nc2ccccc2N2CCCC2)cc1	-7	-1	1	0	-14
Cc1nc2ccccn2c1-c1csc(Nc2cccc(O)c2)n1	/	/	2	/	55*
CCCCNc1c(-c2ccc(SC(C)CC)c(OC)c2)nc2ccc(Cl)cn12 (centres undefined)	-7	-2	0	-1	62*
Cc1ccc(C)c(OCCCN2CCc3ccccc3C2)c1	0	0	39*	-1	-13
Cc1nn(-c2ccccc2)nc1C(=O)Nc1cccc(C(=O)NC2CC2)c1	/	/	11	/	60*
CCCCC(c1nnnn1CC1CCCO1)N1CCN(c2nc3ccccc3s2)CC1 (centres undefined)	/	/	3	/	5
O=C1C2C3c4ccccc4C(c4ccccc43)[C@@H]2c2nc3ccccc3n21 (some centres undefined)	-15	-1	8	-1	33
COC(=O)c1ccc(COc2ccc(F)cc2)o1	-3	-1	0	0	16
Clc1ccccc1-c1nc2nc3ccccc3nc2n1-c1ccc2c(c1)OCO2	-11	-1	10	-1	49*
O=c1[nH]c2ccccc2nc1/C=C(\O)c1cccs1	-15	23*	28	29*	9
O=C(/C=C/c1cccs1)N1CCC2(CC1)Oc1ccc(Cl)cc1C(=O)C21CC(c2cccnc2)=NO1 (centres undefined)	-12	5	20	1	53*
COCCCNC(=O)[C@H]1O[C@@H](n2cnc3c(=O)[nH]c(N)nc32)[C@H](O)[C@@H]1O	/	/	1	/	-12
Cc1ccc(C(=O)O)cc1NC(=O)C1CCN(S(=O)(=O)c2ccc3c(c2)OCCO3)CC1	1	2	5	1	-3
O=C(NCc1ccccc1)C(=O)NCC1OCCN1S(=O)(=O)c1ccc2c(c1)OCCO2 (centres undefined)	-2	0	1	0	-11
COc1ccc(NC(=O)CCS(=O)(=O)c2ccccc2)c(OC)c1	-7	0	2	0	-3
